Results published in ChEMBL document CHEMBL1821638, “Targeting the human malaria parasite Plasmodium falciparum: in vitro identification of a new antiplasmodial hit in 4-phenoxy-2-trichloromethylquinazoline series” (Eur J Med Chem, 2011).
The source made the active and inactive calls. The rule behind the calls is not given here.

Columns and labels:
[1] = Cytotoxicity against human HepG2 cells after 72 hrs by MTT assay; assay type: cell-based
Method in brief: (§1)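 HepG2 or HFF cells seeded in RPMI with 10% foetal bovine serum, L-glutamine and penicillin/streptomycin, 37 °C, 6% CO₂; after 24 h, medium with various compound concentrations added for 72 h. Wells checked microscopically for precipitate. MTT in serum-free medium 2 h at 37 °C, formazan dissolved in DMSO, absorbance at 570 nm (630 nm reference). Viability as percent of untreated control; doxorubicin reference.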

Plasmodium falciparum [2] = test: Antiplasmodial activity against chloroquine, pyrimethamine and proguanil-resistant Plasmodium falciparum W2 infected in human A positive erythrocytes after 72 hrs by SYBR Green I assay; assay type: functional, organism-based; conditions: W2, 72 h
[3] = Selectivity index, ratio of CC50 for human HepG2 cells to IC50 for chloroquine, pyrimethamine and proguanil-resistant Plasmodium falciparum W2; assay type: functional
[4] = Solubility of the compound; assay type: physicochemical
Toxoplasma gondii = test: Antiparasitic activity against Toxoplasma gondii PRU tachyzoites harboring beta-Gal gene infected in human HFF cells after 72 hrs by microtiter plate based assay; assay type: functional, cell-based
Method in brief: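 T. gondii PRU-b-Gal tachyzoites kept by serial passage in confluent human foreskin fibroblast (HFF) monolayers. Compounds in DMSO (final <0.5% v/v) added at various concentrations in triplicate. Controls: DMSO-treated, pyrimethamine, and uninfected drug-free monolayers. Incubated 72 h at 37 °C, 6% CO2. Read by colorimetric microtiter assay.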

[5] = Cytotoxicity against human HFF cells after 72 hrs by MTT assay; assay type: cell-based; method in brief: as §1
HepG2 = test: Cytotoxicity against human HepG2 cells at > 125 uM after 72 hrs by MTT assay; assay type: cell-based; conditions: hepg2, 72 h; method in brief: as §1
Plasmodium falciparum [6] = test: Antiplasmodial activity against chloroquine, pyrimethamine and proguanil-resistant Plasmodium falciparum W2 infected in human A positive erythrocytes at > 50 uM after 72 hrs by SYBR Green I assay; assay type: functional, organism-based
Method in brief: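 W2 strain kept in continuous culture in A+ human erythrocytes at 2.5% hematocrit. Medium was RPMI 1640 with 25 mM HEPES, 25 mM NaHCO3 and 10% A+ human serum, at 37 °C under 5% O2/5% CO2/90% N2, parasitaemia 1–6%. Drug exposure 72 h. Lysis buffer with SYBR Green I, saponin and Triton X-100, 15 min at 37 °C. Fluorescence read at ex 497/em 520 nm. IC50 by non-linear regression, mean of three independent experiments.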

Salmonella typhimurium [7] = test: Mutagenic activity in Salmonella Typhimurium TA97a assessed as number of spontaneous and drug-induced revertants at 25 to 125 nM after 48 hrs by Ames test; assay type: toxicity, organism-based; conditions: salmonella enterica subsp. enterica serovar typhimurium, 0.125 µM
Method in brief: (§2)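 Salmonella tester strains grown overnight in nutrient broth. Compound in DMSO added to 0.1 mL culture and preincubated 1 h at 37 °C with shaking, in duplicate. Mixed with 2 mL molten top agar and plated on Vogel-Bonner minimal agar. After 48 h at 37 °C, spontaneous and induced revertants per plate counted for each dose by laser colony counter, against negative controls.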

Salmonella typhimurium [8] = test: Mutagenic activity in Salmonella Typhimurium TA98 assessed as number of spontaneous and drug-induced revertants at 25 to 125 nM after 48 hrs by Ames test; assay type: toxicity, organism-based; conditions: salmonella enterica subsp. enterica serovar typhimurium, 0.125 µM; method in brief: as §2
Salmonella typhimurium [9] = test: Mutagenic activity in Salmonella Typhimurium TA102 assessed as number of spontaneous and drug-induced revertants at 25 to 125 nM after 48 hrs by Ames test; assay type: toxicity, organism-based; conditions: salmonella enterica subsp. enterica serovar typhimurium, 0.125 µM; method in brief: as §2
Salmonella typhimurium [10] = test: Mutagenic activity in Salmonella Typhimurium TA100 assessed as number of spontaneous and drug-induced revertants at 25 to 125 nM after 48 hrs by Ames test; assay type: toxicity, organism-based; conditions: salmonella enterica subsp. enterica serovar typhimurium, 0.125 µM; method in brief: as §2

Structure (SMILES): FC(F)(F)c1cccc(Oc2nc(C(Cl)(Cl)Cl)nc3ccccc23)c1
- CC50 at 72 h [1]: 25.1 µM
- IC50 (Plasmodium falciparum [2]): 2.3 µM
- Ratio CC50/IC50 [3]: 10.9

Structure (SMILES): O=[N+]([O-])c1ccc(Oc2nc(C(Cl)(Cl)Cl)nc3ccccc23)cc1
- solubility [4]: Insoluble
- CC50 at 72 h [1]: > 16 µM
- IC50 (Plasmodium falciparum [2]): 3.5 µM
- Ratio CC50/IC50 [3]: >4.6

Structure (SMILES): ClC(Cl)(Cl)c1nc(Oc2ccccc2)c2ccccc2n1
- CC50 at 72 h [1]: 50 µM
- IC50 (Plasmodium falciparum [2]): 3.1 µM
- Ratio CC50/IC50 [3]: 16

Structure (SMILES): CCc1nc(N)nc(N)c1-c1ccc(Cl)cc1 [PYRIMETHAMINE]
- IC50 (Toxoplasma gondii): 1.1 µM
- CC50 at 72 h [1]: 7.1 µM
- CC50 at 72 h [5]: > 50 µM

Structure (SMILES): FC(F)(F)c1ccc(Oc2nc(C(Cl)(Cl)Cl)nc3ccccc23)cc1
- CC50 at 72 h [1]: 29.6 µM
- IC50 (Plasmodium falciparum [2]): 1.8 µM
- Ratio CC50/IC50 [3]: 16.4

Structure (SMILES): Clc1ccccc1Oc1nc(C(Cl)(Cl)Cl)nc2ccccc12
- CC50 at 72 h [1]: 33.6 µM
- IC50 (Plasmodium falciparum [2]): 4.4 µM
- Ratio CC50/IC50 [3]: 7.6

Structure (SMILES): O=[N+]([O-])c1ccccc1Oc1nc(C(Cl)(Cl)Cl)nc2ccccc12
- solubility [4]: Insoluble
- CC50 at 72 h [1]: > 8 µM
- IC50 (Plasmodium falciparum [2]): 4.9 µM
- Ratio CC50/IC50 [3]: >1.6

Structure (SMILES): COc1cccc(Oc2nc(C(Cl)(Cl)Cl)nc3ccccc23)c1
- CC50 at 72 h [1]: 0.6 µM
- IC50 (Plasmodium falciparum [2]): 1.9 µM
- Ratio CC50/IC50 [3]: 0.3

Structure (SMILES): Cc1ccc(Oc2nc(C(Cl)(Cl)Cl)nc3ccccc23)cc1C
- CC50 at 72 h [1]: 29 µM
- IC50 (Plasmodium falciparum [2]): 3.3 µM
- Ratio CC50/IC50 [3]: 8.8

Structure (SMILES): Cc1cccc(Oc2nc(C(Cl)(Cl)Cl)nc3ccccc23)c1
- CC50 at 72 h [1]: 7.6 µM
- IC50 (Plasmodium falciparum [2]): 2.9 µM
- Ratio CC50/IC50 [3]: 2.6

Structure (SMILES): COc1ccccc1Oc1nc(C(Cl)(Cl)Cl)nc2ccccc12
- CC50 at 72 h [1]: 6.7 µM
- IC50 (Plasmodium falciparum [2]): 6 µM
- Ratio CC50/IC50 [3]: 1.1

Structure (SMILES): COc1ccc(Oc2nc(C(Cl)(Cl)Cl)nc3ccccc23)cc1
- CC50 at 72 h [1]: 34.1 µM
- IC50 (Plasmodium falciparum [2]): 2.9 µM
- Ratio CC50/IC50 [3]: 11.8

Structure (SMILES): ClC(Cl)(Cl)c1nc(Oc2cccc3ccccc23)c2ccccc2n1
- CC50 at 72 h [1]: 2.4 µM
- IC50 (Plasmodium falciparum [2]): 3.9 µM
- Ratio CC50/IC50 [3]: 0.6

Structure (SMILES): FC(F)(F)c1nc(Oc2ccc(Cl)cc2)c2ccccc2n1
- CC50 at 72 h [1]: 72 µM
- IC50 (Plasmodium falciparum [2]): 68 µM
- Ratio CC50/IC50 [3]: 1.1

Structure (SMILES): Cc1nc(Oc2ccc(Cl)cc2)c2ccccc2n1
- CC50 at 72 h [1]: 26 µM
- IC50 (Plasmodium falciparum [2]): 28 µM
- Ratio CC50/IC50 [3]: 0.9

Structure (SMILES): Fc1cccc(Oc2nc(C(Cl)(Cl)Cl)nc3ccccc23)c1
- CC50 at 72 h [1]: 41.7 µM
- IC50 (Plasmodium falciparum [2]): 2.3 µM
- Ratio CC50/IC50 [3]: 18.1

Structure (SMILES): Cc1ccccc1Oc1nc(C(Cl)(Cl)Cl)nc2ccccc12
- CC50 at 72 h [1]: 25.1 µM
- IC50 (Plasmodium falciparum [2]): 5.5 µM
- Ratio CC50/IC50 [3]: 4.6

Structure (SMILES): Clc1cccc(Oc2nc(C(Cl)(Cl)Cl)nc3ccccc23)c1
- CC50 at 72 h [1]: 26.1 µM
- IC50 (Plasmodium falciparum [2]): 2.4 µM
- Ratio CC50/IC50 [3]: 10.9

Structure (SMILES): Clc1nc(C(Cl)(Cl)Cl)nc2ccccc12
- Ratio CC50/IC50 [3]: >2.3
- Activity (HepG2): Non-toxic

Structure (SMILES): FC(F)(F)c1ccccc1Oc1nc(C(Cl)(Cl)Cl)nc2ccccc12
- CC50 at 72 h [1]: 34.9 µM
- IC50 (Plasmodium falciparum [2]): 3.3 µM
- Ratio CC50/IC50 [3]: 10.6

Structure (SMILES): C[C@H]1c2cccc(O)c2C(=O)C2=C(O)[C@]3(O)C(=O)C(C(N)=O)=C(O)[C@@H](N(C)C)[C@@H]3[C@@H](O)[C@@H]21.O [DOXYCYCLINE]
- CC50 at 72 h [1]: 20 µM
- IC50 (Plasmodium falciparum [2]): 4.8 µM
- Ratio CC50/IC50 [3]: 4.2

Structure (SMILES): Fc1ccccc1Oc1nc(C(Cl)(Cl)Cl)nc2ccccc12
- CC50 at 72 h [1]: 38.3 µM
- IC50 (Plasmodium falciparum [2]): 5 µM
- Ratio CC50/IC50 [3]: 7.7

Structure (SMILES): Oc1nc(C(Cl)(Cl)Cl)nc2ccccc12
- CC50 at 72 h [1]: 21 µM
- Activity (Plasmodium falciparum [6]): inactive
- Ratio CC50/IC50 [3]: <0.42

Structure (SMILES): Fc1ccc(Oc2nc(C(Cl)(Cl)Cl)nc3ccccc23)cc1
- CC50 at 72 h [1]: 29.5 µM
- IC50 (Plasmodium falciparum [2]): 2.4 µM
- Ratio CC50/IC50 [3]: 12.3

Structure (SMILES): ClC(Cl)(Cl)c1nc(Oc2ccc3ccccc3c2)c2ccccc2n1
- CC50 at 72 h [1]: 3.6 µM
- IC50 (Plasmodium falciparum [2]): 2.3 µM
- Ratio CC50/IC50 [3]: 1.6

Structure (SMILES): O=[N+]([O-])c1cccc(Oc2nc(C(Cl)(Cl)Cl)nc3ccccc23)c1
- CC50 at 72 h [1]: 36.3 µM
- IC50 (Plasmodium falciparum [2]): 3 µM
- Ratio CC50/IC50 [3]: 12.1

Structure (SMILES): Cc1ccc(Oc2nc(C(Cl)(Cl)Cl)nc3ccccc23)cc1
- CC50 at 72 h [1]: 42.8 µM
- IC50 (Plasmodium falciparum [2]): 3.2 µM
- Ratio CC50/IC50 [3]: 13.4

Structure (SMILES): COc1cccc2c1C(=O)c1c(O)c3c(c(O)c1C2=O)C[C@@](O)(C(=O)CO)C[C@@H]3O[C@H]1C[C@H](N)[C@H](O)[C@H](C)O1 [DOXORUBICIN]
- Activity (Salmonella typhimurium [7]): Toxic
- CC50 at 72 h [1]: 0.2 µM
- Activity (Salmonella typhimurium [8]): Toxic
- Activity (Salmonella typhimurium [9]): Toxic
- CC50 at 72 h [5]: 0.03 µM
- Activity (Salmonella typhimurium [10]): Toxic
